Test results from ChEMBL document CHEMBL3758088, “Synthesis and biological evaluation of enantiomerically pure glyceric acid derivatives as LpxC inhibitors” (Bioorg Med Chem, 2016).
Converted amounts (≈) assume the structure as drawn.

How the values were obtained:
Escherichia coli [1] = assay: Antibacterial activity against Escherichia coli BL21(DE3) incubated for 20 hrs by microdilution assay; format: functional
How it was run: (§1)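 Broth microdilution in LB medium with 5% DMSO. Overnight cultures (LB, 37 °C, 200 rpm) were diluted 1:100 in fresh LB. Compounds were added from a twofold DMSO dilution series (5.12 mM to 20 nM stock), giving 256 μM to 1 nM final. Plates were shaken 20 h at 37 °C, 200 rpm. MIC was the lowest concentration with no visible growth.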

Escherichia coli [2] = assay: Antibacterial activity against Escherichia coli D22 incubated for 20 hrs by microdilution assay; format: functional; settings: D22, 20 h; how it was run: as §1
[3] = biological target: UDP-3-O-acyl-N-acetylglucosamine deacetylase (Escherichia coli K-12, UniProt P0A725, C63A); assay: Inhibition of Escherichia coli LpxC C63A mutant using UDP-3-O-[(R)-3-hydroxymyristoyl]-N-acetylglucosamine substrate after 30 mins by fluorescence-bsed microplate assay
Chain of UDP-3-O-acyl-N-acetylglucosamine deacetylase (P0A725 whole entry C63A, the tested form may be a part): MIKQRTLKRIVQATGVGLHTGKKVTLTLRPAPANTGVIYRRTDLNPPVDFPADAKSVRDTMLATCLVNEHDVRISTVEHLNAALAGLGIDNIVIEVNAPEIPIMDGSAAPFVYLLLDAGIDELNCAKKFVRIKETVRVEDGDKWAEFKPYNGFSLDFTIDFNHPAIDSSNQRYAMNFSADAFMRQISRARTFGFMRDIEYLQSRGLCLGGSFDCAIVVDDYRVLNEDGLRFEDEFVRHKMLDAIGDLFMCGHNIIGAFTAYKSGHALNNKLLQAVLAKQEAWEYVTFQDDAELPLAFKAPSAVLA

Escherichia coli [4] = assay: Antibacterial activity against Escherichia coli BL21(DE3) incubated overnight by agar disk diffusion clearance assay; format: functional
How it was run: (§2)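 Agar disc diffusion. 150 µL of an overnight LB culture (37 °C, 200 rpm) was spread on LB agar. 6 mm filter discs were loaded with 15 µL of 10 mM compound in DMSO, with DMSO and CHIR-090 discs as controls. Plates were incubated overnight at 37 °C and the diameter of the growth-inhibition zone was measured. Values are mean ± SD of three independent experiments.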

Escherichia coli [5] = assay: Antibacterial activity against Escherichia coli D22 incubated overnight by agar disk diffusion clearance assay; format: functional; how it was run: as §2

## O=C(CO[C@@H](CO)c1ccc(C#Cc2ccccc2)cc1)NO
Escherichia coli [1]
  MIC: 256 µM (≈ 79.7 µg/mL)
Escherichia coli [2]
  MIC: 32 µM (≈ 9.96 µg/mL)
[3]
  IC50: 31600 nM
  Ki: 4400 nM

## C[C@@H](O)[C@H](NC(=O)c1ccc(C#Cc2ccc(CN3CCOCC3)cc2)cc1)C(=O)NO
Escherichia coli [1]
  MIC: 1 µM (≈ 0.437 µg/mL)
Escherichia coli [2]
  MIC: 0.032 µM (≈ 0.014 µg/mL)

## O=C(NO)[C@@H](CO)OCc1ccc(C#Cc2ccc(CN3CCOCC3)cc2)cc1
Escherichia coli [4]
  diameter of the inhibition zone (DIZ): 12.3 mm
Escherichia coli [5]
  diameter of the inhibition zone (DIZ): 22 mm
Escherichia coli [1]
  MIC: 128 µM (≈ 52.5 µg/mL)
Escherichia coli [2]
  MIC: 4 µM (≈ 1.64 µg/mL)
[3]
  IC50: 1660 nM
  Ki: 230 nM

## O=C(COCc1ccc(C#Cc2ccc(CN3CCOCC3)cc2)cc1)NO
Escherichia coli [1]
  MIC: 64 µM (≈ 24.3 µg/mL)
Escherichia coli [2]
  MIC: 1 µM (≈ 0.38 µg/mL)
[3]
  IC50: 10500 nM
  Ki: 1450 nM

## O=C(NO)[C@H](CO)OCc1ccc(C#Cc2ccccc2)cc1
Escherichia coli [4]
  diameter of the inhibition zone (DIZ): 11.7 mm
Escherichia coli [5]
  diameter of the inhibition zone (DIZ): 20.7 mm
Escherichia coli [1]
  MIC: 128 µM (≈ 39.9 µg/mL)
Escherichia coli [2]
  MIC: 4 µM (≈ 1.25 µg/mL)
[3]
  IC50: 1960 nM
  Ki: 270 nM

## O=C(NO)[C@@H](CO)OCc1ccc(C#Cc2ccccc2)cc1
Escherichia coli [4]
  diameter of the inhibition zone (DIZ): 10.3 mm
Escherichia coli [5]
  diameter of the inhibition zone (DIZ): 17 mm
Escherichia coli [1]
  MIC: 256 µM (≈ 79.7 µg/mL)
Escherichia coli [2]
  MIC: 8 µM (≈ 2.49 µg/mL)
[3]
  IC50: 1870 nM
  Ki: 260 nM

## O=C(CO[C@@H](CO)c1ccc(C#Cc2ccc(CN3CCOCC3)cc2)cc1)NO
Escherichia coli [1]
  MIC: > 256 µM
Escherichia coli [2]
  MIC: 4 µM (≈ 1.64 µg/mL)
[3]
  IC50: 198000 nM
  Ki: 27300 nM

## O=C(CO[C@H](CO)c1ccc(C#Cc2ccccc2)cc1)NO
Escherichia coli [1]
  MIC: 256 µM (≈ 79.7 µg/mL)
Escherichia coli [2]
  MIC: 4 µM (≈ 1.25 µg/mL)
[3]
  IC50: 480 nM
  Ki: 66 nM

## O=C(NO)[C@H](CO)OCc1ccc(C#Cc2ccc(CN3CCOCC3)cc2)cc1
Escherichia coli [4]
  diameter of the inhibition zone (DIZ): 15.7 mm
Escherichia coli [5]
  diameter of the inhibition zone (DIZ): 25.8 mm
Escherichia coli [1]
  MIC: 64 µM (≈ 26.3 µg/mL)
Escherichia coli [2]
  MIC: 2 µM (≈ 0.821 µg/mL)
[3]
  IC50: 2820 nM
  Ki: 390 nM

## O=C(NO)[C@H](CO)O[C@H](CO)c1ccc(C#Cc2ccc(CN3CCOCC3)cc2)cc1
Escherichia coli [1]
  MIC: > 256 µM
Escherichia coli [2]
  MIC: 4 µM (≈ 1.76 µg/mL)
[3]
  IC50: 2600 nM
  Ki: 360 nM

## O=C(CO[C@H](CO)c1ccc(C#Cc2ccc(CN3CCOCC3)cc2)cc1)NO
Escherichia coli [1]
  MIC: 64 µM (≈ 26.3 µg/mL)
Escherichia coli [2]
  MIC: 0.5 µM (≈ 0.205 µg/mL)
[3]
  IC50: 690 nM
  Ki: 95 nM

## O=C(COCc1ccc(C#Cc2ccccc2)cc1)NO
Escherichia coli [1]
  MIC: 128 µM (≈ 36 µg/mL)
Escherichia coli [2]
  MIC: 4 µM (≈ 1.13 µg/mL)
[3]
  IC50: > 200000 nM
